Only some compounds are listed: those with a hit (about 4.1% of all), similar ones and a draw of the others.
Mdm2-MdmX inh: inhibitors of human Mdm2-MdmX association, primary screen, cell-based, luminescence, split luciferase, SaOS-2, uHTS | Protein Mdm4 (Homo sapiens) + E3 ubiquitin-protein ligase Mdm2 (Homo sapiens), … | SaOS-2 split-luciferase Mdm2/MdmX complementation | inhibition, % at 8 µM | actives 3% (n = 330,000);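 active = inhibition of at least 50% at 8 µM in the primary screen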
Apaf-1 inh: inhibitors of human Apaf-1 apoptosome, primary screen, biochemical, DEVD-Rh110 fluorescence, uHTS. reconstituted apoptosome caspase-3 activity. Apoptotic protease-activating factor 1 (Homo sapiens), O14727. actives 0.71% (n = 330,000). AID 489030, 2010. inhibition, % at 20 µM; active = inhibition of at least 40% at 20 µM;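 note: plate controls were DMSO wells for no effect and DEVD-CHO caspase inhibitor wells for full effect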
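Material: cell-free apoptosome with Apaf-1, procaspase-3 and caspase-9; Buffer or medium: Hepes pH 7.5 with detergent and BSA; Reagent: cytochrome c trigger plus (Z-DEVD)2-Rh110 caspase-3 substrate; Times: compound with Apaf-1, dATP, procaspase-3 30 min, then 50 min reaction, room temperature; Technique: Rh110 fluorescence intensity.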
XBP1 UPR activ: activators of adaptive XBP1 UPR arm, primary screen, cell-based, CHO-XBP1 luciferase reporter, luminescence, uHTS; IRE1-XBP1 UPR activation; percent of tunicamycin response, DMSO as zero; activation, % at 20 µM; actives 0.33% (n = 330,000); AID 463104, 2010;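 active = versus positive control, 20 µM dose yields 30% or more activation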;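 note: 100% = tunicamycin at 10 µg/mL and 0% = DMSO only wells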
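Assay system: CHO-XBP1 luciferase reporter cells; Schedule: 6 h treatment, 37 °C; Detection: glow luminescence from Steady-Glo reagent; Benchmarks: high control tunicamycin 10 µg/mL final, low control DMSO vehicle only.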
UPR CHOP act: activators of apoptotic CHOP UPR arm, primary screen, cell-based, CHO-CHOP luciferase reporter, luminescence, uHTS; activation, % at 10 µM; actives 0.34% (n = 330,000); AID 449763, 2010; UPR activation; percent of tunicamycin response over DMSO baseline;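 active = at 10 µM dose, activation of 40% or more, normalized to positive control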;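 note: 100% = tunicamycin at 10 µg/mL and 0% = DMSO alone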
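Test system: CHO-CHOP cells, stable luciferase reporter of PERK-eIF2a-CHOP signalling | Quantity: 500 CHO-CHOP cells per well | Buffer or medium: F12 plus 10% serum | Compound dosing: 10 µM single point, 0.5% DMSO | Schedule: 6 h compound treatment, 37 °C | Signal: Luciferase luminescence | Control set: Tunicamycin high control, DMSO low control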
UBC13 inh: UBC13 polyubiquitin chain formation inhibitors, primary screen, biochemical, TR-FRET, uHTS | actives 0.47% (n = 330,000) | inhibition, % at 20 µM | AID 485273, 2010; in the data active = inhibition above about 45%, passing the limit was not always enough
Target sequence (P61088 whole entry, looked up): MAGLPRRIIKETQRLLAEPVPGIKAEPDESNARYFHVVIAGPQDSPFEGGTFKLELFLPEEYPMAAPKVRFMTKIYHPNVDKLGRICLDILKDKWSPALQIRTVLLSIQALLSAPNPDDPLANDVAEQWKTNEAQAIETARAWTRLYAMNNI
Mdm2 MdmX conf: Mdm2-MdmX complex disruptors, retested hits, confirmation, luminescence, single concentration. AID 489028, 2010. actives 55% (n = 10,000). Mdm2-MdmX binding, luminescent assay. shares compounds with Mdm2-MdmX inh. inhibition, % at 8 µM; in the data active = inhibition above about 40%
Full FLuc ctr: full-length luciferase signal inhibition, confirmation, counter-screen for Mdm2/MdmX interaction inhibitor project, cell-based, single concentration, SaOS-2; SaOS-2 full-length luciferase counterscreen, luminescence; actives 77% (n = 6,200); shares compounds with Mdm2-MdmX inh; inhibition, % at 8 µM; AID 504607, 2011;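 active = mean inhibition at 8 µM reaching about 37%, which flags the compound as non-specific, limit read from the data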;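 note: p53-null SaOS-2 cells with luciferase driven by a doxycycline-inducible promoter; compound on cells about two nights before reading with doxycycline added after day one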
Starred values were filed as active, the others as inactive; x = no result shown.

SMILES	Mdm2-MdmX inh	Apaf-1 inh	XBP1 UPR activ	UPR CHOP act	UBC13 inh	Mdm2 MdmX conf	Full FLuc ctr
CC(=O)N1CCN(C(=O)c2cccc(S(=O)(=O)N3CCN(c4ccc(F)cc4)CC3)c2)CC1	1	0	-3	1	6	x	x
COc1ccccc1N1CCN(c2ncc(C(=O)N3CCN(c4cccc(Cl)c4)CC3)c3ccccc23)CC1	33	7	-1	8	41	x	x
NC(=S)N/N=C/c1c(O)ccc2ccccc12	50*	-6	-5	-1	4	36	45*
O=c1[nH]c(CN2CCN(c3ccc(O)cc3)CC2)nc2scc(-c3ccc(Cl)cc3)c12	59*	-16	3	-1	16	54*	58*
COc1ccc(C(=O)Nc2nc3ccc(OC)cc3s2)cc1	-25	-16	2	7	11	x	x
CCc1c(-c2ccccc2)nc2sc3c(c2c1N)CCCC3	72*	24	1	4	0	-19	x
Cc1ccc2oc(/N=C(\N)NC(=O)C3CC3)nc2c1	8	-3	-6	0	6	x	x
Cc1ccc(S(=O)(=O)c2nnn3c2nc(NC2CCN(Cc4ccccc4)CC2)c2ccccc23)cc1C	64*	22	0	3	18	39	52*
Cc1[nH]n(-c2ccccc2)c(=O)c1/C=N/N1CCOCC1	-7	26	-1	2	-3	x	x
CC(C)OC(=O)c1cc2c(ccn2C)n1CC(=O)N(Cc1ccccc1)c1ccc(F)cc1	79*	12	1	4	18	56*	76*
COC(=O)C1=C(C)N(c2ccc(Cl)c(Cl)c2)C(=O)C1	97*	6	-3	3	5	30	x
Cc1cc2nc(/N=C(\N)NC(=O)C(C)C)nc(C)c2cc1C	56*	4	-1	2	-3	38	84*
CN1CCN(Cn2cc(/C=C/C(=O)c3ccccc3)c3ccccc32)CC1	-156	-2	6	6	15	x	x
Cc1ccc(/C=N/N2C(=S)SC(C)(C)C2N(O)C(=O)Nc2ccc([N+](=O)[O-])cc2)cc1 (stereo unspecified)	67*	15	6	3	-16	25	x
CC1CCN(Cc2c(C(=O)N/N=C/c3cc(Br)ccc3O)nnn2-c2nonc2N)CC1	85*	11	1	-2	-7	83*	56*
CCOc1ccc(NC(=O)CSc2nc3c([nH]c4ccccc43)c(=O)n2C)cc1	8	-18	2	3	-7	x	x
CNC[C@@H](C)NC[C@@H](Cc1ccccc1)NCCc1ccccc1	69*	1	-1	2	6	36	x
O=P(c1ccccc1)(c1ccccc1)c1nc(-c2ccccc2)oc1NCc1ccccc1	60*	18	3	-1	5	5	x
Cc1c(C(=O)N2CCN(Cc3ccc4c(c3)OCO4)CC2)sc2ncnc(N3CCN(c4ccccc4)CC3)c12	73*	12	10	4	42	34	x
N/C(=N\OC(=O)c1cccc2ccccc12)c1cccc([N+](=O)[O-])c1	76*	6	-2	2	-2	58*	128*
O=C(c1ccc(S(=O)(=O)Cc2ccccc2Cl)c([N+](=O)[O-])c1)N1CCN(c2ccccn2)CC1	75*	-7	-3	2	13	64*	39*
Oc1ccc2ccccc2c1/C=N/Nc1ccccc1	9	13	-1	2	-10	x	x
O=C1CCCN1CC(=O)N1CCCC(N2CCN(c3cccc(Cl)c3)CC2)C1 (stereo unspecified)	18	-2	5	2	-9	x	x
Cc1ccc2nc(SCC(=O)N/N=C/c3ccco3)cc(C)c2c1	17	-21	-3	-1	-10	x	x
Nc1nonc1C(=O)NCCNCc1ccccc1OCc1ccccc1F	56*	17	-1	-1	8	11	x
SMILES	Mdm2-MdmX inh	Apaf-1 inh	XBP1 UPR activ	UPR CHOP act	UBC13 inh	Mdm2 MdmX conf	Full FLuc ctr
CC(=O)Nc1ccc(C(=O)OCC(=O)Nc2c(C)n(C)n(-c3ccccc3)c2=O)cc1	-17	0	0	2	3	x	x
Cc1ccc(OCC(O)Cn2c(=N)n(Cc3ccccc3)c3ccccc32)cc1 (stereo unspecified)	67*	2	1	-2	19	52*	49*
O=C(CCCCn1c(=O)[nH]c2ccccc2c1=O)NC1CCN(Cc2ccccc2)CC1	5	7	0	-1	28	x	x
FC(F)(F)c1ccccc1NC(=S)Nn1cnnc1	22	-4	0	0	-2	x	x
CCOc1ccc(NC(=O)CN(C)C(=O)c2cc(-c3ccc(OC)cc3)nc3ccccc23)cc1OCC	71*	23	0	3	10	46*	75*
N#CC(C#N)=C1NC2(CCCCC2)Cc2ccccc21	-22	2	-3	1	6	x	x
COc1ccc(OC)c(N/C=C/C(=O)c2ccccc2)c1	58*	2	-12	-11	-6	62*	155*
Cc1cc(Br)c2c(c1)C(O)(N1CCCCC1C)C(=O)N2 (stereo unspecified)	-4	-6	-2	1	-5	x	x
Cn1nnnc1SCC(=O)Nc1ccc(S(=O)(=O)N2CCOCC2)cc1	-1	-20	-2	1	-2	x	x
O=[N+]([O-])c1cnc(Sc2ccncn2)s1	97*	-1	-10	-9	7	100*	52*
CC[C@@]1(O)C(=O)OCc2c1cc1n(c2=O)Cc2cc3c(N)cccc3nc2-1	100*	13	-7	-4	-44	96*	53*
O=C(NCc1ccncc1)c1cn(-c2ccccc2)nc1-c1cccnc1	10	1	-2	1	1	x	x
